From PubChem BioAssay
Rows were chosen to be rich in hits. Some 1.6% of all compounds tested hit in one or more screens of this group.
PLC-gamma1 inh: blocks human PLC-gamma1 enzyme activity; inhibition, % at 12.2 µM; P19174; purified PLC-gamma1, fluorogenic substrate, fluorescence; 370,000 tested, 0.84% active; in the data active = inhibition above about 9.5%
PLC-beta3 inh: blocks human PLC-beta3 enzyme activity; inhibition, % at 12.2 µM; Q01970; 370,000 tested, 0.18% active; Purified PLC-beta3, fluorogenic substrate, fluorescence; AID 720704;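 also: 0% = median of compound wells on plate and 100% = full blocker control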
HGIII-sPLA2 inh: Inhibits HGIII-sPLA2 liposome hydrolysis, primary screen; Q9NZ20; 370,000 tested, 0.56% active; QFRET BODIPY PC-A2 liposome hydrolysis, fluorescence; inhibition, % at 12.2 µM;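 active = inhibition above mean plus 3 SD of compounds lying within the high and low control bounds, cut at about 19% in these data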;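 also: 0% = median of test compound wells and 100% = no enzyme DMSO wells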
procasp7 counter: counter-screen for procaspase-3 activators: activators of human procaspase-7 | activation, % at 8.5 µM | 330,000 tested, 0.093% active | recombinant procaspase-7, Ac-DEVD-pNA absorbance 405 nm; D23A/D198A/D206A triple mutant, cannot self-cleave; scale: DMSO 0, 5 µM enzyme 100;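 active = percent activation above the screen-wide mean plus 3 SD, cut at about 25% in these data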
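Material: Procaspase-7 triple mutant (PC-7 D3A) | Quantity: 2 µM procaspase-7 mutant as dispensed | Reagent: DEVD-pNA substrate | Times: 1 h preincubation, 2 h reaction | Technique: 405 nm absorbance of p-nitroaniline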
procasp3 activ: activators of human procaspase-3. recombinant procaspase-3 D3A, Ac-DEVD-pNA absorbance 405 nm. activation, % at 8.5 µM. 330,000 tested, 0.11% active. AID 463141;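 active = activation above the mean of all tested compounds plus 3 SD, cut at about 21% in these data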;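 also: 0% = DMSO alone and 100% = DMSO wells spiked with extra 5 µM PC-3 D3A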
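Test system: Procaspase-3 D3A mutant, all three cleavage aspartates alanine | Dosing: Single dose, 8.5 µM nominal compound, 0.8% DMSO | Schedule: 1 h preincubation, 2 h reaction | Technique: 405 nm absorbance of p-nitroaniline, reads at 0 and 120 min | Repeats: One well per compound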
PLCgamma1 ctr: PLC-gamma1 inhibition, counter-screen for PLC-beta3 hits. shares compounds with PLC-gamma1 inh. purified PLC-gamma1, fluorogenic substrate, fluorescence. inhibition, % at 12.3 µM. 3,300 tested, 3.1% active; in the data active = inhibition above about 9.5%
PLCb3 confirm: human PLC-beta3 inhibition, confirmation; 3,300 tested, 1% active; shares compounds with PLC-gamma1 inh; purified PLC-beta3, fluorogenic substrate fluorescence; inhibition, % at 12.3 µM
The depositor's hits bear a star; i = inactive; nt = not tested or not shown. Rule as the data show it, unless noted: active = inhibition above about 11%; inactive = the rest.

SMILES	PLC-gamma1 inh	PLC-beta3 inh	HGIII-sPLA2 inh	procasp7 counter	procasp3 activ	PLCgamma1 ctr	PLCb3 confirm
CC1CCCCN1C(=O)c1ccccc1OC1CCN(S(C)(=O)=O)CC1 (stereo unspecified)	9.5*	3	-4	0	-13	-6	-7
CCN(CC(=O)Nc1ccc2c(c1)OCCO2)C(=O)C(C)Oc1ccc(F)cc1 (stereo unspecified)	3	5	3	nt	nt	nt	nt
COn1c(=O)c(=O)n(O)c2ccccc21	4	3	-2	0	3	nt	nt
NC(=O)CC(NC(=O)Cc1cccc2ccccc12)c1ccc(NC2CCC2)c([N+](=O)[O-])c1 (stereo unspecified)	10*	5	-2	-2	-6	-6	0
CCCCCCn1cc(CN2CC(N3CCN(CCN(C)C)CC3)CS2(=O)=O)nn1 (stereo unspecified)	0	-4	5	nt	nt	nt	nt
O=C(NCC(c1ccccc1)c1ccccc1)[C@H](Cc1ccccc1)NC1(C(=O)NC2CCCCC2)CCOCC1	14*	3	10	nt	nt	2	5
CCOc1ccc(C(=O)c2cc([N+](=O)[O-])ccc2Cl)cc1	13*	15*	4	21	0	-6	-3
CCc1ccccc1NCC(=O)Nc1ccc(Cl)c(C(F)(F)F)c1	12*	8	12	3	-3	-1	1
O=C(O)c1ccc(-n2nc(C(F)(F)F)cc2-c2cccs2)cc1	4	-9	0	nt	nt	nt	nt
CCOC(=O)c1sc(NC(=S)NC(=O)C23CC4CC(CC(C4)C2)C3)cc1C	-1	1	6	-3	3	nt	nt
CN1CCC(=NOc2ccc([N+](=O)[O-])cc2)CC1	3	-1	1	-1	5	nt	nt
COc1ccc(CN(C)[C@H]2C[C@H]3c4[nH]c5ccccc5c4CCN3C[C@H]2[C@H](C)O)cc1	-54	-64	-11	nt	nt	nt	nt
CC(=O)NC[C@H]1O[C@@H](n2ccc(N)nc2=O)[C@H](O)[C@@H]1O	10*	9	6	nt	nt	-4	1
C[C@H]1CNC(=O)C(=O)N1C[C@H](Cc1ccc(O)cc1)NC(=O)CC12CC3CC(CC(C3)C1)C2	5	12*	0	-1	-5	-6	2
Cn1c2c(c(=O)n3ncnc13)CCCC2	-1	-9	4	3	-6	nt	nt
O=C(COC(=O)c1ccccc1C(=O)OCC(=O)NCCc1c[nH]c2ccccc12)NCCc1c[nH]c2ccccc12	9.9*	5	-70	-7	4	9.6*	3
CC(C)CNC(=O)C1(C)CCCN1C(=O)c1ccc2ccccc2n1 (stereo unspecified)	1	4	3	nt	nt	nt	nt
Cc1nn(C(C)C(=O)N2CCOCC2)c(C)c1[N+](=O)[O-] (stereo unspecified)	11*	3	2	-4	-3	-4	-10
CCCNC(=O)C[C@H]1CC[C@H]2[C@@H](COc3ccc(NC(=O)c4cncs4)cc3C(=O)N2C)O1	12*	11*	-10	nt	nt	16*	18*
CC(=O)Nc1sc2c(c1C#N)CCCCC2	6	-1	2	2	-10	nt	nt
CC(C)(CO)NC(=O)C(Cc1ccccc1)N1C(=O)c2ccccc2C1=O (stereo unspecified)	-24	-4	3	-4	2	nt	nt
COc1cc(NC(=O)N2CCc3nc(Nc4cc(Cl)cc(Cl)c4)ncc3C2)cc(OC)c1OC	-3	-8	-21	nt	nt	nt	nt
COc1cc(S(=O)(=O)N2CCN(c3ccccc3)CC2)ccc1Cl	10*	1	0	-1	10	-7	-2
CCc1ccccc1NC(=O)CN(C)C(=O)COC(=O)c1c(Cl)cccc1Cl	3	-7	-2	nt	nt	nt	nt
CC1=C(C(=O)Nc2ccc(C(=O)NCCCN3CCCCC3)cc2)SCCO1	2	-9	2	-4	8	nt	nt
SMILES	PLC-gamma1 inh	PLC-beta3 inh	HGIII-sPLA2 inh	procasp7 counter	procasp3 activ	PLCgamma1 ctr	PLCb3 confirm
CC(OC(=O)c1ccc(Cl)c(S(=O)(=O)Nc2ccc(F)cc2)c1)C(=O)NC(N)=O (stereo unspecified)	-1	-7	-6	5	-8	nt	nt
O=C(NCc1cccs1)C1CCCN(S(=O)(=O)c2ccccc2)C1 (stereo unspecified)	0	-2	4	nt	nt	nt	nt
COc1ccc(C2=NN(c3ccc(C=O)cc3)C(c3ccccc3)C2)cc1 (stereo unspecified)	nt	nt	nt	-51	-52	nt	nt
Cc1ccc(C)c(NS(=O)(=O)c2c(C)ccc3nsnc23)c1	4	6	-2	-3	-4	nt	nt
Cc1[nH]c2ccccc2c1N=Nc1cc(C(=O)O)cc(C(=O)O)c1	11*	-4	3	-1	-12	-2	1
COc1ccc(S(=O)(=O)N[C@H]2CC[C@H](CCNC(=O)c3ccccc3F)O[C@@H]2CO)cc1	-1	-1	5	nt	nt	nt	nt
NC(=O)c1ccc(NS(=O)(=O)c2ccc(Br)s2)cc1	9.7*	-2	-6	4	13	-4	-3
CC1(C(=O)NS(=O)(=O)c2ccccc2)CCN1C(=O)Cc1ccc(Cl)cc1Cl (stereo unspecified)	-3	1	-10	nt	nt	nt	nt
COc1cccc(-c2csc(N3CCN(C(=S)Nc4ccc(Cl)cc4)CC3)n2)c1	-1	2	3	-14	-8	nt	nt
CC(C)C[C@H](NC(C)(C)C(=O)NC1CCCCC1)C(=O)NCC(c1ccccc1)c1ccccc1	1	4	3	nt	nt	nt	nt
O=C(OC12CCCN(C1)/C(=C/c1cccnc1)C2)C1CCCCC1 (stereo unspecified)	-1	1	4	nt	nt	nt	nt
COc1ccc(F)cc1S(=O)(=O)n1cc(C)nc1-c1ccccc1	7	11*	6	-1	-11	-5	-14
CC(=O)c1c(C)[nH]c(C(=O)OCC(=O)NCCc2ccc(Cl)cc2)c1C	11*	2	-10	6	9	3	-2
COc1cc(OC)c(NC(=O)CCNS(=O)(=O)c2ccc3c(c2)oc(=O)n3C)cc1Cl	1	3	3	-3	9	nt	nt
O=C(O)Cn1ccnc1[N+](=O)[O-]	10*	6	6	nt	nt	5	0
Cc1cc(C)c(S(=O)(=O)Nc2ncn[nH]2)cc1C	-2	-6	3	7	-5	nt	nt
O=C(COc1cc(F)ccc1[N+](=O)[O-])Nc1cc(S(=O)(=O)N2CCCC2)ccc1Cl	8	-3	6	nt	nt	nt	nt
O=C(CN1C(=O)/C(=C\c2cccc(Cl)c2)Oc2ccccc21)N1CCN(c2ccccn2)CC1	nt	nt	nt	-16	-3	nt	nt
CCOc1ccccc1Nc1nc(N)nc(CN(C)C2CCCCC2)n1	6	12*	1	3	5	9	5
O=C1OCCN1C(=O)[C@H]1[C@H](c2ccc(F)cc2)C(c2cccc(Cl)c2)=NN1c1ccc(Br)cc1	i	i	0	15	19	nt	nt
CN1CCN(c2oc(COc3ccc(-c4ccccc4)cc3)nc2C#N)CC1	11*	6	-43	15	0	-9	-5
COc1ccc(CNS(=O)(=O)c2ccc(S(=O)(=O)N3CCCCC3)cc2)cc1	11*	5	-1	-6	-2	-4	-1
Cn1nnnc1SCCNCc1cccc2ccccc12	0	-137	4	13	3	nt	nt
